Results collected from several papers.
Protocols differ between the studies behind these lines.
Target: Mitogen-activated protein kinase 13 (MAPK13, Homo sapiens, UniProt O15264)

Structure (SMILES) | test | conditions | quantity | value
Cn1c2c(c3ccc(Cl)c(Cl)c31)C(C#N)C1(CCN(C(=O)OC(C)(C)C)CC1)NC2=O (racemic) | thermal stability, DSF | 10 µM | ΔTm | -0.1 °C
O=C1Nc2ccc(Cl)cc2C1=Cc1cc(Cl)c(O)c(Cl)c1 | cell-free assay | 0.5 µM | remaining signal | 97.8%
Cc1nc(C2CCN(C(=O)c3ccc(OC(F)(F)F)cc3N)CC2)c2ncc(N3CCN(C)CC3)cc2n1 | cell-free assay, competition with immobilised ligand | 1 µM | remaining binding | 100%
N#CCCc1ccc2c(c1)-c1[nH]c3ccc([N+](=O)[O-])cc3c1CC(=O)N2 | cell-free assay | 0.5 µM | remaining signal | 98.2%
Cn1c2c(c3ccc(Cl)c(Cl)c31)C(C#N)C1(CCCC1)NC2=O (centres unmarked) | thermal stability, DSF | 10 µM | ΔTm | -0.1 °C
Nc1ncnc2occ(-c3ccc(NC(=O)Nc4cc(C(F)(F)F)ccc4F)cc3)c12 | cell-free assay, inhibitor | 20 µM | remaining signal | 0.4%
Cc1ccc(NC(=O)c2ccc(CN3CCN(C)CC3)cc2)cc1Nc1nc(-c2cccnc2)cs1 | cell-free assay | 0.5 µM | remaining signal | 101%
O=C(Nc1ccc(Oc2ccc(F)cc2)cc1)N1CCc2ncccc2[C@H]1c1ccc(F)cc1 | cell-free assay, competition with immobilised ligand | 1 µM | remaining binding | 96%
Oc1cccc(-c2nc(N3CCOCC3)c3oc4ncccc4c3n2)c1 | enzyme activity, inhibitor | 10 µM | remaining activity | 84%
COc1cc(-c2cc(-c3ccc(N4CCNCC4)cc3)cnc2C)cc(OC)c1OC | enzyme activity, inhibitor | 1 µM | inhibition | 1%
Cc1nccc(COC(=O)N2C[C@@H]3[C@@H](CNC(=O)c4ccc5[nH]nnc5c4)[C@@H]3C2)n1 | cell-free assay, competition with immobilised ligand | 1 µM | remaining binding | 98%
CN1CC(Oc2cnc(C#N)cc2-c2ccn3nc(NC(=O)C4CC4)cc3c2)C1 | enzyme activity, inhibitor | 1 µM | inhibition | -1%
COc1cc2ncnc(Nc3ccc(Oc4ccccc4)cc3C)c2cc1OC | enzyme activity, inhibitor | 1 µM | inhibition | 1%
FC(F)c1nc2ccccc2n1-c1nc(N2CCOCC2)nc(N2CCOCC2)n1 | enzyme activity, inhibitor | 10 µM | remaining activity | 107%
CC(C)(C)c1nc(-c2cccc(NS(=O)(=O)c3c(F)cccc3F)c2F)c(-c2ccnc(N)n2)s1 | enzyme activity, inhibitor, radiometric | 1 µM | remaining activity | 85%
Cc1noc([C@H]2C[C@@H](c3ccc(C(F)(F)F)cc3)CN(C(=O)N3CCS(=O)(=O)C3)C2)n1 | cell-free assay, competition with immobilised ligand | 1 µM | remaining binding | 100%
Cn1c2c(c3ccc(Cl)c(Cl)c31)C(C#N)C1(CCNCC1)NC2=O (racemic) | thermal stability, DSF | 10 µM | ΔTm | 0.5 °C
CCOc1cc(-c2nncn2C)ccc1Nc1ncc2cc(C)nc(NCC(C)(C)C)c2n1 | enzyme activity, inhibitor, FRET | 1 µM | inhibition | < 15%

Structure (SMILES) | test | conditions | quantity | value
CNC(=O)c1cc(Oc2ccc(NC(=O)Nc3ccc(Cl)c(C(F)(F)F)c3)cc2)ccn1 | enzyme activity, inhibitor | 0.3 µM | inhibition | -6%
CCN1CCC2(CC1)NC(=O)c1c(c3ccc(Cl)c(Cl)c3n1C)C2C#N (racemic) | thermal stability, DSF | 10 µM | ΔTm | 0.6 °C
Cc1sc(C(=O)NC2COC2)cc1-n1cc(NC(=O)Nc2c(F)cccc2Cl)cn1 | enzyme activity, inhibitor | 10 µM | remaining activity | 89.2%
CN(C)C1CCN(CC#Cc2nn(C3CCCC3)c3nc(NCc4ccccc4)ncc23)C1 (centres unmarked) | enzyme activity, inhibitor, FRET | 10 µM | inhibition | 2%
Cn1c2c(c3ccc(Cl)c(Cl)c31)C(C#N)C1(CCOCC1)NC2=O (centres unmarked) | thermal stability, DSF | 10 µM | ΔTm | 0.4 °C
COc1cc(Nc2cnc(C#N)c(O[C@H](C)CN(C)C)n2)ncc1-c1cnn(C)c1 | enzyme activity, inhibitor, radiometric | 10 µM | remaining activity | 73%
CCC(=O)N[C@@H]1CC[C@H](C(=O)N(C)c2ccc(-c3nc4ccccc4o3)cc2)C1 | cell-free assay, competition with immobilised ligand | 1 µM | remaining binding | 100%
CN(c1ncccc1CNc1nc(Nc2ccc3c(c2)CC(=O)N3)ncc1C(F)(F)F)S(C)(=O)=O | enzyme activity, inhibitor | 1 µM | inhibition | 42.1%
COc1cc(/C=C/C(=O)CC(=O)/C=C/c2ccc(O)c(OC)c2)ccc1O | enzyme activity, inhibitor | 1 µM | activity vs control | 105%
Cc1ccc(Nc2nccc(N(C)c3ccc4c(C)n(C)nc4c3)n2)cc1S(N)(=O)=O | enzyme activity, inhibitor | 0.3 µM | inhibition | -11%
Cc1ccc(C(=O)Nc2ccc(CN3CCN(C)CC3)c(C(F)(F)F)c2)cc1C#Cc1cnc2cccnn12 | enzyme activity, inhibitor | 23.5 nM | remaining activity | 93%
CNC(=O)c1ccc(Nc2ncc(C(F)(F)F)c(NCc3nccnc3N(C)S(C)(=O)=O)n2)cc1 | cell-free assay, competition with immobilised ligand | 0.1 µM | remaining binding | 91%
Cc1cnc(NC2CCOCC2)nc1-n1cnc(C(=O)NC(CN)c2cc(F)cc(Cl)c2)c1 (centres unmarked) | enzyme activity, inhibitor, radiometric | 1 µM | remaining activity | 28%
O=C(NS(=O)(=O)c1ccc(NCC2CCOCC2)c([N+](=O)[O-])c1)c1ccc(N2CCN(Cc3ccc(C(F)(F)F)cc3-c3ccc(Cl)cc3)CC2)cc1Oc1cnc2[nH]ccc2c1 | cell-free assay, competition with immobilised ligand | 1 µM | remaining binding | 99%
Nc1nc(Nc2ccccc2)sc1C(=O)c1c(F)cccc1F | enzyme activity, inhibitor | 10 µM | remaining activity | 62%
O=C(NCc1ncc(C(F)(F)F)cc1Cl)c1ccc2c(c1)C1(CCS(=O)(=O)CC1)[C@H](C1CC1)N2S(=O)(=O)c1ccc(F)cc1 | cell-free assay, competition with immobilised ligand | 1 µM | remaining binding | 99%
CCN(CC)CCNC(=O)c1c(C)[nH]c(/C=C2\C(=O)Nc3ccc(F)cc32)c1C | enzyme activity, inhibitor | 10 µM | inhibition | -5%
